Data set [1] in a line: In vitro microsomal stability in RLMs. The class given is in vitro ADME, rat. The note with it: for microsomal CLint at 1 μM: rat, rat liver microsomes, pH 7.4. An outline of the steps:
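Test compound at 1 μM (spiked from 200 μM stock) in 50 mM phosphate buffer pH 7.4 with 1 mg protein/mL rat liver microsomes and 3 mM MgCl2. Mixture pre-incubated 5 min at 37 ± 0.5 °C, then started with NADPH (1 mM final) and shaken for 30 min. Aliquots taken at 0, 5, 10, 15, 20 and 30 min, quenched in ice-cold acetonitrile with internal standard, filtered and analysed by LC-MS/MS. Controls: verapamil (positive) and no-NADPH mixture (negative).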
On the technique in general: Liver microsomes are a subcellular fraction often used to study metabolism.

The target in data set [2] is T1, σ1R (Cavia porcellus, UniProt Q60492). The note with it: selectivity ratio; ref Yous et al. 2005; cited from earlier work.
T1 sequence (Q60492 whole entry): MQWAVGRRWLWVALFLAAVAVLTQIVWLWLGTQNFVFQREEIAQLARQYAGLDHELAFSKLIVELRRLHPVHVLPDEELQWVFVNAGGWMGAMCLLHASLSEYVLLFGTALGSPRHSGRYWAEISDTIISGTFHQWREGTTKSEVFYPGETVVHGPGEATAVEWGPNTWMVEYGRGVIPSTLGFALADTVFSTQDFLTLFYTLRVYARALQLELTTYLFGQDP
In the next data set the target is σ2R. The note with it: read-out: Ki (nM ± SEM) σ2R; ref Yous et al. 2005; cited from earlier work.
Data set [3] addresses T1, σ1R. Kind of data set: σ1R radioligand binding with [3H]. More on the design: species or system guinea pig. The note with it: for Ki σ2R /Ki σ1R: selectivity ratio σ2R over σ1R. In a few lines: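 Membranes from frozen whole guinea pig brain. Each tube held 3 nmol/L [3H](+)-pentazocine (28 Ci/mmol) and 8.0 mg tissue.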
Data set [4] is described as follows: Metabolic soft spot identification of 12 in RLMs. It counts as in vitro ADME, rat. Conditions: RLMs with NADPH. In a few lines: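 Test compound at 10 μM in 50 mM phosphate buffer pH 7.4 with 1 mg protein/mL rat liver microsomes, pre-incubated 5 min at 37 ± 0.5 °C with shaking. Reaction started with NADPH (1 mM final). Samples taken at 0 min (control) and 10 min, mixed with an equal volume of ice-cold acetonitrile, vortexed 2 min and centrifuged at 10,000 g for 5 min. Supernatant analysed by LC-HRMS on a QToF.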

The values that follow come from publication PMC7880169 (Medicinal chemistry research : an international journal for …, 2020).

Where two headings read alike, the source gives them in different places. Bounds are passed on as bounds.

What is called microsomal CLint is the rate of metabolic loss divided by the concentration. A high value points to faster metabolism. For orientation: Ki means the dissociation constant of the complex between target and ligand, obtained from inhibition or displacement. As for `CCCc1ccc2c(c1)sc(=O)n2CCN1CCCCCC1` [SN56, 3-[2-(azepan-1-yl)ethyl]-6-propylbenzo[d]thiazol-2(3H)-one, reference compound], in data set [1] (RLMs 1 mg protein/mL, 1 μM compound, NADPH, 37 °C), the “t1/2 (in vitro hepatic microsomal half-life)” value amounted to 0.98 min. Besides, in data set [1], the microsomal CLint at 1 μM is 710 µL/min/mg. The “Ki σ2R /Ki σ1R” value at σ1R [2] is reported as more than 1000. The Ki on σ2R is more than 1000 nM.

As for `O=c1sc2ccccc2n1CCNC12CC3CC(CC(C3)C1)C2` [Compound 7, 3-{2-[(Adamantan-1-yl)amino]ethyl}benzo[d]thiazol-2(3H)-one], on σ1R [3], the affinity, expressed as Ki, was 131 ± 9.94 nM and the “Ki σ2R /Ki σ1R” value was 0.5. In addition, in data set [1], the intrinsic metabolic clearance (microsomal CLint) at 1 μM was determined as 460 µL/min/mg.

As to `CCCc1ccc2c(c1)sc(=O)n2CCNC12CC3CC(CC(C3)C1)C2` [Compound 9, 3-{2-[(Adamantan-1-yl)amino]ethyl}−6-propylbenzo[d]thiazol-2(3H)-one], on σ1R [3], the Ki came to 11.2 ± 0.68 nM and the “Ki σ2R /Ki σ1R” value came out at 6.2. The microsomal CLint at 1 μM in data set [1] was 280 µL/min/mg.

Turning to `CN(CCn1c(=O)sc2ccccc21)C12CC3CC(CC(C3)C1)C2` [Compound 10, 3-{2-[(Adamantan-1-yl)(methyl)amino]ethyl}benzo[d]thiazol-2(3H)-one], at σ1R [3], affinity was put at a Ki of 12.9 ± 1.8 nM and the “Ki σ2R /Ki σ1R” value was determined as 6.6. In data set [1], this molecule had a microsomal CLint at 1 μM of 650 µL/min/mg.

Consider `CCC(=O)c1ccc2c(c1)sc(=O)n2CCN(C)C12CC3CC(CC(C3)C1)C2` [Compound 11, 3-{2-[(Adamantan-1-yl)(methyl)amino]ethyl}−6-propionylbenzo[d]thiazol-2(3H)-one], for which, on σ1R [3], the Ki worked out at 12.9 ± 1.84 nM and the “Ki σ2R /Ki σ1R” value was found to be 8.7. In data set [1], this molecule yielded a microsomal CLint at 1 μM of 560 µL/min/mg.

In the case of `CCC(=O)c1ccc2c(c1)sc(=O)n2CCNC12CC3CC(CC(C3)C1)C2` [Compound 8, 3-{2-[(Adamantan-1-yl)amino]ethyl}−6-propionylbenzo[d]thiazol-2(3H)-one], on σ1R [3], the Ki came out at 11.2 ± 1.26 nM and the “Ki σ2R /Ki σ1R” value was 6.3. The same molecule returned a microsomal CLint at 1 μM in data set [1] of 160 µL/min/mg.

For `CCCc1ccc2c(c1)sc(=O)n2CCN(C)C12CC3CC(CC(C3)C1)C2` [Compound 12, 3-{2-[(Adamantan-1-yl)(methyl)amino]ethyl}−6-propylbenzo[d]thiazol-2(3H)-one], on σ1R [3], the Ki came out at 7.2 ± 0.88 nM and the “Ki σ2R /Ki σ1R” value was 61. For the same molecule, in data set [1], the microsomal CLint at 1 μM stood at 370 µL/min/mg. Further, the “remaining unmodified at the end of 10 min incubation” value in data set [4] was “ca. 6%”.
